An excerpt weighted towards active compounds, which were near 4.6% of everything screened.
TAAR1 ag – agonists of human TAAR1; 0.99% of 360,000 active; activation, % at 3 µM; CHO RD-HGA16 TAAR1, Fluo-8 calcium fluorescence; vehicle wells 0%, saturating PEA agonist 100%; AID 624467;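 active = activation above the mean activation of all test compounds in the run plus 3 SD, cut at about 38% in these data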
Target sequence (Q96RJ0 whole entry, looked up): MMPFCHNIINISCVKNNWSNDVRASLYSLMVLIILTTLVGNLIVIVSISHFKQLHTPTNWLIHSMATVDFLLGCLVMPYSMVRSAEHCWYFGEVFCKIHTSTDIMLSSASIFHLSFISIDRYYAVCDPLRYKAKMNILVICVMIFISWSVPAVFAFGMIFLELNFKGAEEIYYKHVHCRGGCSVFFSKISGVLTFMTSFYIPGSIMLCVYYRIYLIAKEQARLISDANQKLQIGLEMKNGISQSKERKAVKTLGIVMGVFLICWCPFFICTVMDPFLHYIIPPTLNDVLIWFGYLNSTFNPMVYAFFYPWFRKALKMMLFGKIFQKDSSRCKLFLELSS
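System: CHO RD-HGA16 cells carrying human TAAR1 plus Gα16; Incubation: 17-24 h seeding, 75 min 37 °C dye, 30 min RT; Measured by: Fluo-8 fluorescence, 5 s baseline then 140 s kinetic read; Control set: DMSO and PEA EC100; Replication: single well for each compound.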
OX1R antag-1 – blocks the human orexin 1 receptor | O43613 | CHO/OX1R cells, Fluo-8 calcium fluorescence, orexin A | inhibition, % at 5 µM | 0.43% of 330,000 active;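 active = inhibition above its plate's threshold, mean inhibition of all tested compounds on the plate plus 3 SD, cut at about 37% in these data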;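 note: 0% = orexin A challenge wells and 100% = SB-334867-A antagonist wells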
GPR7 antagonist – antagonists of human GPR7 (neuropeptides B/W receptor 1); GPR7-expressing cells, fluorescence antagonist assay; inhibition, % at 4.4 µM; 1.1% of 290,000 active; AID 1861; in the data active = inhibition above about 16%, passing the limit was not always enough;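 note: cells stimulated with the agonist NPW; 0% = agonist with vehicle and 100% = vehicle without agonist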
Target sequence (P48145 whole entry, looked up): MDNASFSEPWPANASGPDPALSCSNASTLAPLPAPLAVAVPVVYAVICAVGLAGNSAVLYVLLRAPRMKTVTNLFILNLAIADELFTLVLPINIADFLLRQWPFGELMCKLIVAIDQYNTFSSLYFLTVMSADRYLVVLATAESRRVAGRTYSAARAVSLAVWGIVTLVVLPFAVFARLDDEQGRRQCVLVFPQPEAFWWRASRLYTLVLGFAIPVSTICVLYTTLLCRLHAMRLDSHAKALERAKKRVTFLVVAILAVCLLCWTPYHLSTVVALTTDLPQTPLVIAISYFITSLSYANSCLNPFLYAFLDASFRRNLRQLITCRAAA
TAAR1 antagonist – antagonists of human TAAR1. inhibition, % at 3 µM. CHO RD-HGA16 TAAR1, Fluo-8 calcium fluorescence, antagonist. 1.5% of 360,000 active;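 active = inhibition above a per-plate cutoff, the mean inhibition of test compounds on that plate plus 3 SD, cut at about 49% in these data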;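 note: 0% = DMSO plus EC80 beta-PEA response and 100% = DMSO alone without agonist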
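Test system – hTAAR1-expressing CHO RD-HGA16 cells, Gα16-coupled · Reagent – β-PEA at EC80 concentration, post-compound challenge · Compound dosing – 3 µM, single point · Timing – 140 s kinetic read after compound, 140 s after agonist · Detection – Fluo-8 intracellular calcium dye fluorescence, real-time kinetic reads · Control set – DMSO and EC80 PEA controls · Repeats – n of 1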
CHO parental Ca – counter-screen: ATP calcium response change in parental CHO cells. 0.63% of 330,000 active. parental CHO-K1, ATP-induced calcium, Fluo-8 fluorescence. inhibition, % at 5.6 µM. AID 463079;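 active = inhibition above that plate's mean sample inhibition plus 3 SD, cut at about 26% in these data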;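 note: 0% = ATP-challenged DMSO wells and 100% = DMSO wells without ATP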
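Test system: untransfected parental CHO cell line; also added: ATP stimulus; dosing: 5.6 µM, single dose; signal: calcium-sensitive Fluo-8 fluorescence; measure: percent inhibition of ATP-evoked calcium rise, normalized to controls; benchmarks: low control ATP plus DMSO, high control DMSO only; replication: one well per compound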
OX1R antag-2 – blocks the human orexin 1 receptor; O43613; OX1R-expressing cells, FRET antagonist read-out; inhibition, % at 6.6 µM; 1.8% of 330,000 active; in the data active = inhibition mostly above about 38%, no sharp cut-off; inactive = mostly below about 40%;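 note: 0% = agonist challenge alone and 100% = reference antagonist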
nonsel antag count – nonselective antagonist in TAAR1 antagonist counter-screen; 77% of 2,400 active; counterscreen cell line, calcium fluorescence, antagonist mode; inhibition, % at 3 µM; shares compounds with TAAR1 antagonist; in the data active = inhibition above about 22%;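 note: CHO-Ga16 host cells stimulated with ATP at an EC80 level; 0% = agonist EC80 plus vehicle and 100% = vehicle without agonist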
TAAR1 ant conf – confirmation of human TAAR1 antagonists; shares compounds with TAAR1 antagonist; TAAR1-expressing cells, fluorescence antagonist read-out; inhibition, % at 3 µM; 40% of 2,400 active; AID 651785; in the data active = inhibition above about 49%;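 note: CHO-Ga16 host cells challenged with agonist PEA near its EC80; 0% = agonist at EC80 plus vehicle and 100% = vehicle with no agonist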
Ga16 nonsel ag – counter-screen for TAAR1 antagonists: nonselective Ga16 agonists | activation, % at 3 µM | AID 651953 | 18% of 2,400 active | Ga16-expressing cells, calcium fluorescence, agonist counterscreen | shares compounds with TAAR1 antagonist; in the data active = activation above about 12%;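 note: 0% = vehicle wells and 100% = saturating stimulus response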
TAAR1 ag counter – TAAR1 agonism, antagonist counter-screen; shares compounds with TAAR1 antagonist; hTAAR1 cell line, fluorescence activation, agonist mode; activation, % at 3 µM; 2% of 2,400 active; AID 651955; in the data active = activation above about 37%;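 note: CHO cells stably expressing TAAR1 with calcium dye readout; 0% = DMSO vehicle and 100% = full agonist response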
* hit, by the source's call.

How did O=C(Nc1nc(-c2nc3ccccc3s2)cs1)c1ccc(S(=O)(=O)N2CCOCC2)cc1 do in these assays?
TAAR1 ag: 33; OX1R antag-1: 11; GPR7 antagonist: 1; TAAR1 antagonist: 69*; CHO parental Ca: 32*; OX1R antag-2: 67*; nonsel antag count: 52*; TAAR1 ant conf: 70*; Ga16 nonsel ag: 22*; TAAR1 ag counter: 25

How did COc1cc(/C=C2/C(=N)N3C=CSC3=NC2=O)ccc1OCCCOc1ccccc1C do in these assays?
TAAR1 ag: 14; OX1R antag-1: -8; GPR7 antagonist: 13; TAAR1 antagonist: 64*; CHO parental Ca: -18; OX1R antag-2: 8; nonsel antag count: 26*; TAAR1 ant conf: 43; Ga16 nonsel ag: 4; TAAR1 ag counter: 4

What do the screens show for `O=[N+]([O-])c1cccnc1SCc1c(F)cccc1Cl`?
TAAR1 ag: 10; OX1R antag-1: -31; GPR7 antagonist: -18; TAAR1 antagonist: 52*; CHO parental Ca: -7; OX1R antag-2: 24; nonsel antag count: 16; TAAR1 ant conf: 27; Ga16 nonsel ag: 3; TAAR1 ag counter: 9

What do the screens show for `Cc1ccn2cc(-c3cccc(NC(=O)C(C)C)c3)nc2c1`?
TAAR1 ag: 0; OX1R antag-1: -11; GPR7 antagonist: 8; TAAR1 antagonist: -6; CHO parental Ca: -6; OX1R antag-2: 20

Results for CC1(C)OC(=O)C2=C(CC(CCc3ccccc3)OC2c2ccc(Cl)c(Cl)c2)O1 (configuration not stated) ?
TAAR1 ag: -1; TAAR1 antagonist: -6

What do the screens show for `COc1ccc(-c2ccc(/C=N/N3C(=O)C4C5C=CC(C6CC56)C4C3=O)o2)c([N+](=O)[O-])c1` (configuration not stated)?
TAAR1 ag: 17; OX1R antag-1: 1; GPR7 antagonist: 5; TAAR1 antagonist: 56*; CHO parental Ca: -14; OX1R antag-2: 16; nonsel antag count: 31*; TAAR1 ant conf: 52*; Ga16 nonsel ag: 10; TAAR1 ag counter: 10

Results for CCOC(=O)Cc1csc(NC(=O)c2ccc(N3CCOCC3)cc2[N+](=O)[O-])n1 ?
TAAR1 ag: 20; OX1R antag-1: -1; TAAR1 antagonist: 55*; CHO parental Ca: -9; OX1R antag-2: 12; nonsel antag count: 38*; TAAR1 ant conf: 53*; Ga16 nonsel ag: 11; TAAR1 ag counter: 12

What do the screens show for `COCc1cc(C)nc(N2CCCCC2)c1C#N`?
TAAR1 ag: 15; OX1R antag-1: -26; GPR7 antagonist: 7; TAAR1 antagonist: -16; CHO parental Ca: -7; OX1R antag-2: -1

Results for Cc1c(NS(=O)(=O)c2cc(C(=O)NCCN(C)C)ccc2Cl)c(=O)n(-c2ccccc2)n1C ?
TAAR1 ag: 3; OX1R antag-1: -4; GPR7 antagonist: -1; TAAR1 antagonist: -10; CHO parental Ca: -5; OX1R antag-2: -6

How did Cc1sc2ncnc(N3CCC(C(=O)NNC(=O)c4ccc(Cl)cc4)CC3)c2c1C do in these assays?
TAAR1 ag: 10; OX1R antag-1: -22; TAAR1 antagonist: 44; CHO parental Ca: -10; OX1R antag-2: 34

What do the screens show for `COc1ccc(Cc2c(-c3ccccc3)nc3c(C)cc(Br)cn23)c(C)c1`?
TAAR1 ag: -1; TAAR1 antagonist: -6

Results for Cc1cccc(OCC(O)Cn2c(N3CCCCC3)nc3c2c(=O)n(C)c(=O)n3C)c1 (configuration not stated) ?
TAAR1 ag: 12; OX1R antag-1: -12; GPR7 antagonist: -8; TAAR1 antagonist: 64*; CHO parental Ca: -15; OX1R antag-2: 12; nonsel antag count: 30*; TAAR1 ant conf: 42; Ga16 nonsel ag: 8; TAAR1 ag counter: 10

How did CN(C)CCN(C)C1CN(C2CCCC2)S(=O)(=O)C1 (configuration not stated) do in these assays?
TAAR1 ag: 1; TAAR1 antagonist: 3

How did N#CCCN(C(=O)COC(=O)c1ccc2ccccc2n1)c1ccccc1 do in these assays?
TAAR1 ag: 13; OX1R antag-1: -11; TAAR1 antagonist: 2; CHO parental Ca: -9; OX1R antag-2: 7

Results for COc1cc(/C=C2\SC(=S)N(CCCCC(=O)O)C2=O)ccc1OS(=O)(=O)c1ccc(C)cc1 ?
TAAR1 ag: 12; OX1R antag-1: -4; TAAR1 antagonist: 65*; CHO parental Ca: 21; OX1R antag-2: 22; nonsel antag count: 50*; TAAR1 ant conf: 50*; Ga16 nonsel ag: 12*; TAAR1 ag counter: 7

Results for OCCNc1nc(Nc2cc(Cl)ccc2OC2CCCC2)nc(N2CCCC2)n1 ?
TAAR1 ag: 14; OX1R antag-1: -26; TAAR1 antagonist: 49*; CHO parental Ca: -30; OX1R antag-2: 16; nonsel antag count: 22*; TAAR1 ant conf: 27; Ga16 nonsel ag: 4; TAAR1 ag counter: 6

What do the screens show for `COc1ccccc1CNC(=O)CSCc1cnn(-c2ccccc2)c1-n1cccc1`?
TAAR1 ag: 4; OX1R antag-1: -21; GPR7 antagonist: -7; TAAR1 antagonist: 2; CHO parental Ca: -17; OX1R antag-2: 15

Results for Oc1ccc(Br)cc1CNc1cccc2cccnc12 ?
TAAR1 ag: 4; OX1R antag-1: -8; GPR7 antagonist: 3; TAAR1 antagonist: -2; CHO parental Ca: -1; OX1R antag-2: 16

What do the screens show for `O=C(NNC(=S)NC(=O)c1ccccc1[N+](=O)[O-])c1ccccc1O`?
TAAR1 ag: 5; OX1R antag-1: -16; GPR7 antagonist: 2; TAAR1 antagonist: -11; CHO parental Ca: -19; OX1R antag-2: 25

What do the screens show for `COc1ccc(C2CC(c3ccccc3)=NN2C(=O)COC(=O)CNC(=O)c2ccccc2)cc1` (configuration not stated)?
TAAR1 ag: 32; OX1R antag-1: -13; GPR7 antagonist: -7; TAAR1 antagonist: 67*; CHO parental Ca: -26; OX1R antag-2: 14; nonsel antag count: 43*; TAAR1 ant conf: 54*; Ga16 nonsel ag: 22*; TAAR1 ag counter: 37
